Rows were chosen to be rich in hits. Some 2.6% of all compounds tested hit in one or more screens of this group.
Rce1 inh: yeast Ras-converting enzyme inhibition | Q03530 | yeast membranes, quenched prenylated peptide cleavage fluorescence | calls only | 0.27% of 290,000 active;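 active = fall in fluorescence gain of 50% or more versus controls, with final raw signal at or below 3038400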;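 also: plate controls were neutral control wells for no effect and wells lacking membranes for full effect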
Target sequence (Q03530 whole entry, looked up): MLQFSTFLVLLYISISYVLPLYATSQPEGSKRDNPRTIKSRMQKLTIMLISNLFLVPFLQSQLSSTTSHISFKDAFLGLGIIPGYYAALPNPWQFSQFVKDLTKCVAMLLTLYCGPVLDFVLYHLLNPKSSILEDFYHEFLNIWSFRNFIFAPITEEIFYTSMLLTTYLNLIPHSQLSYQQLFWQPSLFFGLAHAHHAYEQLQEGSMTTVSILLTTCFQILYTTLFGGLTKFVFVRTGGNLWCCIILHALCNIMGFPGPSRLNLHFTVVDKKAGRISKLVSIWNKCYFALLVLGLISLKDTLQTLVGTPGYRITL
VLA-4 inh: inhibition in a human VLA-4 binding assay | inhibition, % (about 7 µM as worked out from the volumes in the protocol) | AID 2557 | 0.2% of 330,000 active | VLA-4 expressing cells, ligand binding flow cytometry; in the data active = inhibition above about 50%
TAAR1 antagonist: human TAAR1 antagonism; Q96RJ0; CHO RD-HGA16 TAAR1, Fluo-8 calcium fluorescence, antagonist; inhibition, % at 3 µM; 1.5% of 360,000 active;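 active = inhibition above a per-plate cutoff, the mean inhibition of test compounds on that plate plus 3 SD, cut at about 49% in these data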;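 also: 0% = DMSO plus EC80 beta-PEA response and 100% = DMSO alone without agonist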
Target sequence (Q96RJ0 whole entry, looked up): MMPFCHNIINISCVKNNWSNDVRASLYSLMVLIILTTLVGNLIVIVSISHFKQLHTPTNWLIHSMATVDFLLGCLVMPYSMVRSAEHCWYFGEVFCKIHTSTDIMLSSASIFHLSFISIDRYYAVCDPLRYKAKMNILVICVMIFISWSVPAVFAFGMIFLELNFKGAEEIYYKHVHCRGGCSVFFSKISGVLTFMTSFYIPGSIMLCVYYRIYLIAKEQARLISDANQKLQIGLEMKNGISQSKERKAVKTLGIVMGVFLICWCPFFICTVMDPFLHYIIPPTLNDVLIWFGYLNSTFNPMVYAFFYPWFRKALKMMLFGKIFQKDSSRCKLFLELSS
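System: CHO RD-HGA16 cells bearing hTAAR1. Reagent: EC80 β-phenethylamine stimulus. Schedule: seeding 17-24 h prior, 75-min 37 °C, 30-min RT dye loading. Signal: Fluo-8 intracellular calcium dye fluorescence, real-time kinetic reads. Read-out: % inhibition from peak post-agonist over basal fluorescence ratio. Benchmarks: vehicle wells and EC80 agonist wells. Replicates: n of 1.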
Platelet DG rel: modulates dense granule release in human platelets; 0.22% of 300,000 active; human platelet-rich plasma, SFLLRN dense granule ATP release, luminescence; inhibition, %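 (compounds screened at 7.5 µM in platelet-rich plasma)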;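 active = mean replicate score, as percent of positive control, at or above 50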
TAAR1 ag: agonists of human TAAR1; Q96RJ0; CHO RD-HGA16 TAAR1, Fluo-8 calcium fluorescence; vehicle wells 0%, saturating PEA agonist 100%; activation, % at 3 µM; 0.99% of 360,000 active; AID 624467;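 active = activation above the mean activation of all test compounds in the run plus 3 SD, cut at about 38% in these data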
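Signal – calcium-sensitive Fluo-8 signal, excitation 470-495, emission 515-575 nm · System – RD-HGA16 (CHO) cells co-expressing Gα16 and hTAAR1 · Incubation – 17-24 h seeding, 75 min 37 °C dye, 30 min RT · Compound dosing – 3 µM single concentration · Repeats – no replicates (n 1)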
TAAR1 nonsel count: nonselective antagonism, TAAR1 counter-screen; shares compounds with TAAR1 antagonist; counterscreen cell line, calcium fluorescence, antagonist mode; inhibition, % at 3 µM; 77% of 2,400 active; AID 651780; in the data active = inhibition above about 22%;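 also: CHO-Ga16 host cells stimulated with ATP at an EC80 level; 0% = agonist EC80 plus vehicle and 100% = vehicle without agonist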
TAAR1 antag conf: human TAAR1 antagonism, confirmed | shares compounds with TAAR1 antagonist | TAAR1-expressing cells, fluorescence antagonist read-out | inhibition, % at 3 µM | 40% of 2,400 active | AID 651785; in the data active = inhibition above about 49%;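 also: CHO-Ga16 host cells challenged with agonist PEA near its EC80; 0% = agonist at EC80 plus vehicle and 100% = vehicle with no agonist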
Ga16 nonsel ag: nonselective Ga16 agonist in TAAR1 antagonist counter-screen; Ga16-expressing cells, calcium fluorescence, agonist counterscreen; activation, % at 3 µM; 18% of 2,400 active; AID 651953; shares compounds with TAAR1 antagonist; in the data active = activation above about 12%;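 also: 0% = vehicle wells and 100% = saturating stimulus response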
TAAR1 ag counter: activates human TAAR1 in antagonist counter-screen | shares compounds with TAAR1 antagonist | hTAAR1 cell line, fluorescence activation, agonist mode | activation, % at 3 µM | 2% of 2,400 active; in the data active = activation above about 37%;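 also: CHO cells stably expressing TAAR1 with calcium dye readout; 0% = DMSO vehicle and 100% = full agonist response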
Starred values were filed as active, the others as inactive; i = inactive; nt = no result given; + = active, no number.

SMILES | Rce1 inh | VLA-4 inh | TAAR1 antagonist | Platelet DG rel | TAAR1 ag | TAAR1 nonsel count | TAAR1 antag conf | Ga16 nonsel ag | TAAR1 ag counter
C[C@@H]1CN([C@@H](C)CO)C(=O)c2cc(C#CC3CCCCC3)cnc2O[C@@H]1CN(C)S(=O)(=O)c1ccc(F)cc1 | nt | nt | 9.4 | nt | 7.9 | nt | nt | nt | nt
CCOC(=O)N1CCN(C(=O)C[C@@H]2C[C@@]3(C(=O)OC)CC(C)(C)CC=C3N(Cc3cccc4ccccc34)C2=O)CC1 | nt | nt | -16.3 | nt | 6.5 | nt | nt | nt | nt
COc1cccc(-c2ccc(-c3noc(-c4cccs4)n3)c(OC)n2)c1 | i | 9.8 | -31.1 | 12.1 | 2.2 | nt | nt | nt | nt
CCN(CC)Cc1c(O)ccc2c(=O)c(-c3ccccc3Cl)coc12 | i | 5.8 | -5.8 | -1.8 | 2.3 | nt | nt | nt | nt
C=CC[C@@H](CC(=O)N[C@H](CO)Cc1ccccc1)C(=O)NC[C@H](OC(=O)[C@@H](CC=C)Cc1ccc(F)cc1)c1ccccc1 | nt | -9.2 | 68.9* | nt | 19.5 | 30.4* | 55.9* | 8.0 | 6.5
CCSc1nnc(-c2cccc(S(=O)(=O)N(CC)CC)c2)n1Cc1ccccc1 | i | 4.8 | 59.6* | 0.5 | 11.4 | 30.7* | 51.8* | 8.1 | 5.8
COc1ccc(OC)c(NC(=O)Cc2csc(NC(=O)Nc3ccccc3OC)n2)c1 | i | -27.7 | 65.4* | -11.7 | 22.9 | 39.3* | 54.3* | 10.9 | 11.8
CCOc1ccc(S(=O)(=O)NCCC(=O)N(C)Cc2ccc(C)o2)cc1 | i | 14.0 | -1.8 | 9.9 | -0.1 | nt | nt | nt | nt
COc1ccc(NC(=O)Nc2cnccn2)cc1OC | i | -12.3 | -11.7 | -8.2 | 3.9 | nt | nt | nt | nt
COc1ccc(CCC(=O)NCCS(=O)(=O)N2CCN(c3ccc(OC)cc3)CC2)cc1 | i | 7.4 | 62.2* | -11.5 | 19.2 | 28.9* | 54.0* | 15.3* | 16.7
C/C(=N/NC(=O)c1nnn(-c2nonc2N)c1-c1ccccc1)c1ccc2c(c1)OCO2 | i | -0.3 | 22.2 | -0.3 | 27.0 | nt | nt | nt | nt
O=C(COc1ccccc1Cl)Nc1nc(-c2ccncc2)cs1 | nt | -3.7 | 64.5* | nt | 17.0 | 43.3* | 58.0* | 13.3* | 11.9
O=C1OC(c2ccccc2)(c2cc(Br)ccc2O)c2ccccc21 (stereo not drawn) | nt | nt | 63.4* | nt | 8.4 | 27.5* | 45.8 | 6.5 | 21.4
CCOC(=O)c1c(C)nc2sc(C(=O)Nc3ccc(OC)cc3)c(N)c2c1-c1ccc(OC)cc1 | i | 14.6 | 19.2 | -0.6 | 14.4 | nt | nt | nt | nt
CC1(C)CC(Cc2ccc(C(F)(F)F)cn2)N(C(=O)OC(C)(C)C)C1 (stereo not drawn) | nt | nt | -20.9 | nt | 8.7 | nt | nt | nt | nt
COc1cccc(OC)c1OCCOc1ccc(C(=O)c2ccccc2)cc1 | i | 36.0 | 51.6* | -0.5 | 7.5 | 31.1* | 58.7* | 7.2 | 4.8
CCCN1CCc2c(sc(NC(=O)CCS(=O)(=O)c3ccccc3)c2C(=O)OC)C1 | i | -39.3 | 39.5 | 10.9 | 8.2 | nt | nt | nt | nt
CCOC(=O)[C@]12CCCC=C1N(Cc1ccccc1)C(=O)[C@H](CC(=O)NCc1cccc3ccccc13)C2 | nt | nt | 30.1 | nt | 6.2 | nt | nt | nt | nt
O=C(Nc1sc2c(c1C(=O)O)CCC2)c1ccco1 | i | 4.7 | -4.2 | 5.0 | -0.4 | nt | nt | nt | nt
Cc1cccc(COc2ccc(/C=N/NC(=O)c3nnn(-c4nonc4N)c3COc3ccc(F)cc3)cc2)c1 | i | 5.0 | -3.6 | -1.6 | -0.7 | nt | nt | nt | nt
CC(C)c1c(C(=O)N/N=C/c2c[nH]c3ccccc23)nnn1-c1nonc1N | + | 1.9 | 75.5* | -9.8 | 33.5 | 40.0* | 61.7* | 17.5* | 17.9
CC(C)NC(=O)CSc1nc2sccc2c(=O)n1-c1ccccc1 | i | -3.2 | -10.6 | -27.1 | -3.3 | nt | nt | nt | nt
O=C(N/N=C/c1cccc(OC(=O)c2cccc(Br)c2)c1)c1ccncc1 | i | -4.3 | 58.1* | -4.3 | 13.3 | 25.8* | 48.3 | 15.5* | 27.2
O=C(N/N=C/c1c[nH]c2ccc(Br)cc12)c1ccn(Cc2ccc(Cl)cc2)n1 | i | -1.8 | 62.1* | 1.8 | 16.2 | 23.9* | 41.9 | 4.2 | 11.4
C=CCC[C@H](Cc1ccc(F)cc1)C(=O)OC[C@H](Cc1c[nH]c2ccccc12)NC(=O)[C@H](CC=C)CC(=O)NCCO | nt | 13.8 | 73.0* | nt | 24.5 | 25.7* | 43.8 | 6.1 | 7.2
SMILES | Rce1 inh | VLA-4 inh | TAAR1 antagonist | Platelet DG rel | TAAR1 ag | TAAR1 nonsel count | TAAR1 antag conf | Ga16 nonsel ag | TAAR1 ag counter
O=C(c1ccc(-c2nc3ccccc3s2)o1)N1CCN(c2ccccc2O)CC1 | i | 6.5 | 64.4* | -8.5 | 5.8 | 28.9* | 42.8 | 4.0 | 3.3
COc1cccc(NC(=O)CSc2nnnn2C2CCCCC2)c1 | i | nt | 9.5 | 0.6 | -3.3 | nt | nt | nt | nt
CCC[C@@H](NS(=O)(=O)c1ccc(C)cc1)C(=O)Oc1ccc2c3c(c(=O)oc2c1)CCC3 | i | -14.7 | 90.4* | -8.6 | 8.2 | 46.6* | 70.3* | 10.7 | 10.4
CCCCOc1cccc2c(=O)n(CC(=O)Nc3ccc4c(c3)OCCO4)ccc12 | nt | nt | 71.3* | nt | 20.6 | 43.4* | 88.1* | 13.1* | 28.4
Cc1c(NC(=O)c2cc(-c3ccc(F)cc3)nc3ccccc23)c(=O)n(-c2ccccc2)n1C | nt | -0.6 | 60.6* | nt | 14.8 | 25.5* | 46.1 | 7.8 | 9.9
OC(c1ccc(F)c(F)c1)c1nc(-c2ccc3ccccc3c2)cs1 (stereo not drawn) | nt | nt | 55.3* | nt | 22.7 | 32.4* | 36.9 | 12.8* | 13.8
CN(C)C1CCCCC=CC(=O)NC1 (stereo not drawn) | nt | nt | -23.4 | nt | 2.5 | nt | nt | nt | nt
COC(=O)c1ccccc1NC(=O)COC(=O)Cc1ccc(S(=O)(=O)N2CCOCC2)s1 | nt | nt | 16.9 | nt | 9.9 | nt | nt | nt | nt
O=C(Nc1ccccc1)c1cccc(-c2nnc(-c3ccccc3)o2)c1 | i | -7.8 | 20.3 | -0.2 | 14.4 | nt | nt | nt | nt
Cc1ccccc1Cn1nc(C)c(NC(=O)c2sc3ccccc3c2Cl)c1C | i | 4.3 | 55.3* | -2.2 | 8.7 | 26.1* | 41.5 | 4.8 | 4.0
Cc1ccc(C)c(Nc2cc(C(=O)NCc3cccnc3)c3ccccc3n2)c1 | i | -1.3 | 49.7* | 6.0 | 12.7 | 21.5* | 44.1 | 8.9 | 6.6
COc1ccc(NC(=O)CN(C)S(=O)(=O)c2ccccc2)cc1 | i | nt | -20.4 | -4.2 | 12.7 | nt | nt | nt | nt
O=C(Nc1ccc(N2CCN(C(=O)c3ccc(Cl)cc3)CC2)cc1)c1ccc2c(c1)OCCO2 | i | 3.3 | 57.7* | 3.8 | 12.3 | 43.9* | 49.5* | 10.7 | 5.0
COC(=O)C1=C(C)N(Cc2cccc(C(F)(F)F)c2)C(=NCc2ccc(OC)cc2)NC1c1ccc(F)cc1 (stereo not drawn) | nt | nt | 53.2* | nt | 31.3 | 41.5* | 33.5 | 14.9* | 30.4
